Where a SMILES comes first, the peptide text is derived from it. [ ]: non-standard residue; d: D form. Phe(4-NO2) = N[C@@H](Cc1ccc([N+](=O)[O-])cc1)C(=O)O; Phe(4-I) = N[C@@H](Cc1ccc(I)cc1)C(=O)O; Sar = CNCC(=O)O
Legend:
Oryctolagus cuniculus [1] = species: Oryctolagus cuniculus; assay: Antagonist activity pA2, was measured in the in vitro rabbit aorta strip assay; format: functional; settings: read-out: pA2 (converted)
Procedure, shortened: (§1)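 Isolated rabbit aorta strip (method of Rioux et al.); pA2 against the ANG II dose-response curve, determined at low antagonist doses within the competitive-inhibition range.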

[2] = target: Angiotensin II receptor (Rattus norvegicus) (UniProt P29089+P25095+P35351); assay: In vivo blood pressure increase produced by a 1 ug bolus i.v.; format: functional, organism-based
Procedure, shortened: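 Rat blood pressure assay (Regoli et al.); agonist activity read as the mmHg rise in blood pressure after a 1 μg intravenous bolus of compound.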

Rattus norvegicus [3] = assay: Residual ANG II-like antagonist activity, ID50 was measured in vivo, in the rat blood pressure assay; Partial angonist; format: functional, organism-based; settings: filed as partial agonist
[4] = test system: Angiotensin II receptor (Oryctolagus cuniculus); assay: Angiotensin II-like agonist activity, measured in the in vitro rabbit aorta strip assay
Oryctolagus cuniculus [5] = species: Oryctolagus cuniculus; assay: Agonist, ''ANG II-like'' activity was measured in the in vitro rabbit aorta strip assay; + = mixed agonist-antagonist effects seen above 100n g/mL; format: functional
Procedure, shortened: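 Isolated rabbit aorta strip (method of Rioux et al.); contractile agonist activity expressed as percent of the response to ANG II.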

Oryctolagus cuniculus [6] = species: Oryctolagus cuniculus; assay: Antagonist activity pA2, was measured in the in vitro rabbit aorta strip assay; + = mixed agonist-antagonist effects seen above 100n g/mL; format: functional; procedure, shortened: as §1
Rattus norvegicus [7] = assay: Residual ANG II-like antagonist activity, ID50 was measured in vivo, in the rat blood pressure assay; + means slight antagonist effect; format: functional, organism-based; settings: filed as antagonist

| Activity [4] [%] | Molecule | Kb (Oryctolagus cuniculus [1]) [nM] | Blood pressure [2] [mmHg] | ID50 (Rattus norvegicus [3]) | Activity (Oryctolagus cuniculus [5]) | pA2 (Oryctolagus cuniculus [6]) | ID50 (Rattus norvegicus [7]) |
| --- | --- | --- | --- | --- | --- | --- | --- |
| 0 | CC[C@H](C)[C@H](NC(=O)[C@H](Cc1ccc(I)cc1)NC(=O)[C@@H](NC(=O)[C@H](CCCN=C(N)N)NC(=O)CNC)C(C)C)C(=O)N[C@@H](Cc1c[nH]cn1)C(=O)N1CCC[C@H]1C(=O)N[C@@H](Cc1ccccc1)C(=O)O (H-[Sar]RV[Phe(4-I)]IHPF-OH) | 251 | 80 | Partial agonist |  |  |  |
|  | CC[C@H](C)[C@H](NC(=O)[C@H](Cc1ccc([N+](=O)[O-])cc1)NC(=O)[C@@H](NC(=O)[C@H](CCCN=C(N)N)NC(=O)CNC)C(C)C)C(=O)N[C@@H](Cc1c[nH]cn1)C(=O)N1CCC[C@H]1C(=O)N[C@@H](Cc1ccccc1)C(=O)O (H-[Sar]RV[Phe(4-NO2)]IHPF-OH) |  |  |  | mixed agonist-antagonist effects seen above 100n g/mL | mixed agonist-antagonist effects seen above 100n g/mL |  |
| 11 | H-DRVFIHPF-OH |  | 20 |  |  |  | Partial antagonist |

— ChEMBL document CHEMBL1124503, “The role of position 4 in angiotensin II antagonism: a structure-activity study” (J Med Chem, 1989)
